For 15 compounds, ED1.5 and Max results are on record in ChEMBL document CHEMBL1125147, “Nonsteroidal cardiotonics. 3. New 4,5-dihydro-6-(1H-indol-5-yl)pyridazin-3(2H)-ones and related compounds with positive inotropic activities” (1990).

Assay [1] deals with Rattus norvegicus. Briefly: Effective dose required to produce an increase in dP/dt by 1500 mmHg/s from that of the control in the anesthetized rats. In kind it is functional. In short, it runs like this: (§1)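 Male SPF Sprague–Dawley rats (350–450 g), thiabutarbital sodium 80–100 mg/kg ip, tracheotomized. LV pressure measured by a Millar microtip catheter passed via the right carotid artery. Compounds given as jugular iv bolus (0.5 mL/kg) in increasing doses every 10 min. Readings taken 10 min post-dose as steady state. ED1.5 (dP/dt +1500 mmHg/s at LVP 50 mmHg) from log-linear regression, log means. Max = peak rise in dP/dt and the dose giving it.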

Assay [2] deals with Felis catus. Description: Effective dose required to produce an increase in dP/dt by 1500 mmHg/s from that of the control in the anesthetized cats. In kind it is functional. In short, it runs like this:
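Cats of both sexes, pentobarbitone 45 mg/kg ip plus 0.1 mg/kg min infusion, pump-ventilated, open chest. Dextran 10 mL/kg iv and desacetylmetipranolol 0.3 mg/kg iv for β-blockade failure. LV pressure by Millar tip catheter via the auricle. Increasing iv bolus doses every 10 min, read at 10 min. ED1.5 (dP/dt +1500 mmHg/s at LVP 50 mmHg) by log-linear regression, log means.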

Assay [3] deals with Rattus norvegicus. Briefly: Maximum increase in dP/dt from that of the control in the anesthetized rats at dose 10.0 mg/kg. In kind it is functional. In short, it runs like this:
as §1

Assay [4] concerns Felis catus. Description: Maximum increase in dP/dt from that of the control in the anesthetized cats at dose 10.0 mg/kg.

Each structure is given as a SMILES string.

For `O=C1COC(c2ccc3[nH]c(-c4ccncc4)cc3c2)=NN1`, the ED1.5 in the assay with Rattus norvegicus [1] is 0.7 mg/kg.
On the same count and under the same terms, the figure for `Oc1cnc(-c2ccc3[nH]c(-c4ccncc4)cc3c2)cn1` is 0.15 mg/kg; for `O=C1CCC(c2ccc3[nH]c(-c4ccncc4)cc3c2)=NN1` it is 0.04 mg/kg.
Same read-out and setting: the figure for `O=C1CCC(c2ccc3[nH]c(-c4ccnnc4)cc3c2)=NN1` is 0.02 mg/kg.
As to `CCc1c(-c2ccncc2)[nH]c2ccc(C3=NNC(=O)CC3)cc12`, the ED1.5 with Rattus norvegicus [1] was determined as 1.1 mg/kg.
With `CC1CC(=O)NN=C1c1ccc2[nH]c(-c3ccncc3)cc2c1` (stereo not given), the ED1.5 amounted to 0.007 mg/kg in the assay with Felis catus [2] and 0.02 mg/kg in the assay on Rattus norvegicus [1].
In the assay on Rattus norvegicus [1], `O=C1CCC(c2ccc3[nH]c(-c4cccnc4)cc3c2)=NN1` displayed an ED1.5 of 2.5 mg/kg.
On the same count and under the same terms, the figure for `O=C1CCC(c2ccc3[nH]c(-c4ccccc4O)cc3c2)=NN1` is 1.04 mg/kg; for `O=C1CCC(c2ccc3[nH]c(-c4cscn4)cc3c2)=NN1` it is 0.26 mg/kg.
In the assay with Rattus norvegicus [1], `Cc1c(-c2ccncc2)[nH]c2ccc(C3=NNC(=O)CC3)cc12` registered an ED1.5 of 0.08 mg/kg.
The compound `CCOC(=O)c1cc2cc(C3=NNC(=O)CC3)ccc2[nH]1` came in with an ED1.5 in the assay with Rattus norvegicus [1] of 1.5 mg/kg.
The same measure, in the same setting: in the case of `CC1(C)C(=O)NN=C1c1ccc2[nH]c(-c3ccncc3)cc2c1` it was 0.25 mg/kg; in that of `Cc1c(-c2ccncc2)[nH]c2ccc(C3=NNC(=O)CC3C)cc12` (stereo not given), 0.02 mg/kg.
Take `Cc1[nH]c(=O)c(C#N)cc1-c1ccncc1` [MILRINONE]: the ED1.5 was found to be 0.04 mg/kg with Felis catus [2] and 0.15 mg/kg in the assay with Rattus norvegicus [1]. This compound showed a Max in the assay on Rattus norvegicus [3] of 3.4 mHg/s.
Consider `COc1ccc(-c2nc3cc(C4=NNC(=O)CC4C)ccc3[nH]2)cc1` (stereo not given) [PIMOBENDAN], for which the ED1.5 in the assay on Felis catus [2] was 0.6 mg/kg; in the assay on Rattus norvegicus [1], 1.31 mg/kg. Further, the Max in the assay with Felis catus [4] turned out to be 2.9 mHg/s.
